Source: ChEMBL document CHEMBL5058577, “EUbOPEN Chemogenomics Library 2 (Multiplex)” (2022)

System: HEK-293T
Assay: Multiplex assay against HEK293T
Type: toxicity, cell-based
Conditions: human
Summary of the method: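 With compound added, live cells were imaged on a CQ1 microscope at 37°C and 5% CO2; staining with Hoechst33342, BioTracker Green Microtubule Cytoskeleton Dye, MitoTracker Red and Annexin V Alexa Fluor 680 had been done at seeding. The CellPathfinder machine-learning gating scheme split cells into Hoechst high-intensity objects or normal cells, normal cells into healthy, pyknosed or fragmented nuclei, and pyknosed cells into mitotic or apoptotic. The tubulin, mitochondrial-mass and membrane-permeability phenotypes are per cents of healthy-nucleus cells.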

[1] = 12 h, 1 µM, compound concentration 1 uM, replicate 1
[2] = 12 h, 1 µM, compound concentration 1 uM, replicate 2
[3] = 12 h, 10 µM, compound concentration 10 uM, replicate 1
[4] = 12 h, 10 µM, compound concentration 10 uM, replicate 2
[5] = 24 h, 1 µM, compound concentration 1 uM, replicate 1
[6] = 24 h, 1 µM, compound concentration 1 uM, replicate 2
[7] = 24 h, 10 µM, compound concentration 10 uM, replicate 1
[8] = 24 h, 10 µM, compound concentration 10 uM, replicate 2
[9] = 48 h, 1 µM, compound concentration 1 uM, replicate 1
[10] = 48 h, 1 µM, compound concentration 1 uM, replicate 2
[11] = 48 h, 10 µM, compound concentration 10 uM, replicate 1
[12] = 48 h, 10 µM, compound concentration 10 uM, replicate 2

## S=C(NCCCc1c[nH]cn1)NCCCN(Cc1ccc(Cl)c(Cl)c1)c1ccc(Br)cn1
[1]
  Population Apoptotic (%): 39%
  Population Fragmented Nuclei (%): 8%
  Population Healthy Nuclei (%): 78%
  Population Hoechst High Intensity Objects (%): 17%
  Population Membrane Permeable-Phenotype (%): 0%
  Population Mitochondria Different-Phenotype (%): 50%
  Population Mitotic Cells (%): 60%
  Population Normal (%): 82%
  Population Pyknosed Nuclei (%): 13%
  Population Tubulin-Different-Phenotype (%): 36%
  Total Cell Count: 378
[2]
  Population Apoptotic (%): 53%
  Population Fragmented Nuclei (%): 5%
  Population Healthy Nuclei (%): 79%
  Population Hoechst High Intensity Objects (%): 6%
  Population Mitochondria Different-Phenotype (%): 58%
  Population Mitotic Cells (%): 46%
  Population Normal (%): 93%
  Population Pyknosed Nuclei (%): 14%
  Population Tubulin-Different-Phenotype (%): 35%
  Total Cell Count: 294
[3]
  Population Apoptotic (%): 90%
  Population Fragmented Nuclei (%): 4%
  Population Healthy Nuclei (%): 57%
  Population Hoechst High Intensity Objects (%): 33%
  Population Membrane Permeable-Phenotype (%): 0%
  Population Mitochondria Different-Phenotype (%): 77%
  Population Mitotic Cells (%): 9%
  Population Normal (%): 66%
  Population Pyknosed Nuclei (%): 38%
  Population Tubulin-Different-Phenotype (%): 78%
  Total Cell Count: 242
[4]
  Population Apoptotic (%): 77%
  Population Fragmented Nuclei (%): 8%
  Population Healthy Nuclei (%): 71%
  Population Hoechst High Intensity Objects (%): 19%
  Population Mitochondria Different-Phenotype (%): 84%
  Population Mitotic Cells (%): 22%
  Population Normal (%): 80%
  Population Pyknosed Nuclei (%): 19%
  Total Cell Count: 229
[5]
  Population Apoptotic (%): 39%
  Population Fragmented Nuclei (%): 10%
  Population Healthy Nuclei (%): 73%
  Population Hoechst High Intensity Objects (%): 22%
  Population Membrane Permeable-Phenotype (%): 0%
  Population Mitochondria Different-Phenotype (%): 45%
  Population Mitotic Cells (%): 60%
  Population Normal (%): 77%
  Population Pyknosed Nuclei (%): 16%
  Population Tubulin-Different-Phenotype (%): 32%
  Total Cell Count: 326
[6]
  Population Apoptotic (%): 41%
  Population Fragmented Nuclei (%): 9%
  Population Healthy Nuclei (%): 81%
  Population Hoechst High Intensity Objects (%): 13%
  Population Mitochondria Different-Phenotype (%): 48%
  Population Mitotic Cells (%): 58%
  Population Normal (%): 86%
  Population Pyknosed Nuclei (%): 9%
  Total Cell Count: 301
[7]
  Population Apoptotic (%): 85%
  Population Fragmented Nuclei (%): 11%
  Population Healthy Nuclei (%): 49%
  Population Hoechst High Intensity Objects (%): 48%
  Population Membrane Permeable-Phenotype (%): 1%
  Population Mitochondria Different-Phenotype (%): 75%
  Population Mitotic Cells (%): 14%
  Population Normal (%): 51%
  Population Pyknosed Nuclei (%): 39%
  Population Tubulin-Different-Phenotype (%): 78%
  Total Cell Count: 237
[8]
  Population Apoptotic (%): 82%
  Population Fragmented Nuclei (%): 16%
  Population Healthy Nuclei (%): 59%
  Population Hoechst High Intensity Objects (%): 39%
  Population Membrane Permeable-Phenotype (%): 0%
  Population Mitochondria Different-Phenotype (%): 82%
  Population Mitotic Cells (%): 17%
  Population Normal (%): 61%
  Population Pyknosed Nuclei (%): 23%
  Total Cell Count: 200
[9]
  Population Apoptotic (%): 47%
  Population Fragmented Nuclei (%): 14%
  Population Healthy Nuclei (%): 65%
  Population Hoechst High Intensity Objects (%): 36%
  Population Membrane Permeable-Phenotype (%): 3%
  Population Mitochondria Different-Phenotype (%): 38%
  Population Mitotic Cells (%): 52%
  Population Normal (%): 63%
  Population Pyknosed Nuclei (%): 19%
  Population Tubulin-Different-Phenotype (%): 29%
  Total Cell Count: 307
[10]
  Population Apoptotic (%): 36%
  Population Fragmented Nuclei (%): 17%
  Population Healthy Nuclei (%): 73%
  Population Hoechst High Intensity Objects (%): 27%
  Population Membrane Permeable-Phenotype (%): 0%
  Population Mitochondria Different-Phenotype (%): 32%
  Population Mitotic Cells (%): 63%
  Population Normal (%): 72%
  Population Pyknosed Nuclei (%): 9%
  Population Tubulin-Different-Phenotype (%): 19%
  Total Cell Count: 277
[11]
  Population Apoptotic (%): 84%
  Population Fragmented Nuclei (%): 23%
  Population Healthy Nuclei (%): 23%
  Population Hoechst High Intensity Objects (%): 75%
  Population Membrane Permeable-Phenotype (%): 0%
  Population Mitochondria Different-Phenotype (%): 86%
  Population Mitotic Cells (%): 15%
  Population Normal (%): 24%
  Population Pyknosed Nuclei (%): 52%
  Population Tubulin-Different-Phenotype (%): 53%
  Total Cell Count: 256
[12]
  Population Apoptotic (%): 75%
  Population Fragmented Nuclei (%): 21%
  Population Hoechst High Intensity Objects (%): 67%
  Population Mitochondria Different-Phenotype (%): 80%
  Population Mitotic Cells (%): 25%
  Population Normal (%): 32%
  Population Pyknosed Nuclei (%): 55%
  Population Tubulin-Different-Phenotype (%): 40%
  Total Cell Count: 203

## Cc1cc(O)c(-c2ccc([C@@H](C)CN(C)C)cc2)c2c1[nH]c(=O)c1sccc12
[1]
  Population Apoptotic (%): 63%
  Population Fragmented Nuclei (%): 14%
  Population Healthy Nuclei (%): 49%
  Population Hoechst High Intensity Objects (%): 27%
  Population Membrane Permeable-Phenotype (%): 0%
  Population Mitochondria Different-Phenotype (%): 90%
  Population Mitotic Cells (%): 36%
  Population Normal (%): 72%
  Population Pyknosed Nuclei (%): 36%
  Population Tubulin-Different-Phenotype (%): 78%
  Total Cell Count: 209
[2]
  Population Apoptotic (%): 59%
  Population Fragmented Nuclei (%): 8%
  Population Healthy Nuclei (%): 66%
  Population Hoechst High Intensity Objects (%): 28%
  Population Membrane Permeable-Phenotype (%): 1%
  Population Mitochondria Different-Phenotype (%): 91%
  Population Mitotic Cells (%): 40%
  Population Normal (%): 71%
  Population Pyknosed Nuclei (%): 25%
  Population Tubulin-Different-Phenotype (%): 74%
  Total Cell Count: 207
[3]
  Population Apoptotic (%): 53%
  Population Fragmented Nuclei (%): 6%
  Population Healthy Nuclei (%): 44%
  Population Hoechst High Intensity Objects (%): 41%
  Population Membrane Permeable-Phenotype (%): 0%
  Population Mitochondria Different-Phenotype (%): 100%
  Population Mitotic Cells (%): 46%
  Population Normal (%): 58%
  Population Pyknosed Nuclei (%): 48%
  Population Tubulin-Different-Phenotype (%): 60%
  Total Cell Count: 268
[4]
  Population Apoptotic (%): 70%
  Population Fragmented Nuclei (%): 7%
  Population Healthy Nuclei (%): 60%
  Population Hoechst High Intensity Objects (%): 28%
  Population Mitochondria Different-Phenotype (%): 94%
  Population Mitotic Cells (%): 29%
  Population Normal (%): 71%
  Population Pyknosed Nuclei (%): 31%
  Population Tubulin-Different-Phenotype (%): 72%
  Total Cell Count: 195
[5]
  Population Apoptotic (%): 65%
  Population Fragmented Nuclei (%): 9%
  Population Healthy Nuclei (%): 60%
  Population Hoechst High Intensity Objects (%): 21%
  Population Membrane Permeable-Phenotype (%): 0%
  Population Mitochondria Different-Phenotype (%): 89%
  Population Mitotic Cells (%): 34%
  Population Normal (%): 78%
  Population Pyknosed Nuclei (%): 30%
  Population Tubulin-Different-Phenotype (%): 67%
  Total Cell Count: 230
[6]
  Population Apoptotic (%): 68%
  Population Healthy Nuclei (%): 70%
  Population Mitochondria Different-Phenotype (%): 93%
  Population Mitotic Cells (%): 31%
  Population Pyknosed Nuclei (%): 19%
  Population Tubulin-Different-Phenotype (%): 74%
  Total Cell Count: 205
[7]
  Population Apoptotic (%): 73%
  Population Fragmented Nuclei (%): 8%
  Population Healthy Nuclei (%): 67%
  Population Hoechst High Intensity Objects (%): 36%
  Population Membrane Permeable-Phenotype (%): 1%
  Population Mitochondria Different-Phenotype (%): 92%
  Population Mitotic Cells (%): 26%
  Population Normal (%): 63%
  Population Pyknosed Nuclei (%): 24%
  Population Tubulin-Different-Phenotype (%): 70%
  Total Cell Count: 290
[8]
  Population Apoptotic (%): 85%
  Population Fragmented Nuclei (%): 7%
  Population Healthy Nuclei (%): 69%
  Population Hoechst High Intensity Objects (%): 25%
  Population Membrane Permeable-Phenotype (%): 0%
  Population Mitochondria Different-Phenotype (%): 93%
  Population Mitotic Cells (%): 14%
  Population Normal (%): 74%
  Population Pyknosed Nuclei (%): 23%
  Population Tubulin-Different-Phenotype (%): 80%
  Total Cell Count: 203
[9]
  Population Apoptotic (%): 86%
  Population Fragmented Nuclei (%): 13%
  Population Healthy Nuclei (%): 65%
  Population Hoechst High Intensity Objects (%): 24%
  Population Membrane Permeable-Phenotype (%): 0%
  Population Mitochondria Different-Phenotype (%): 90%
  Population Mitotic Cells (%): 13%
  Population Normal (%): 75%
  Population Pyknosed Nuclei (%): 20%
  Population Tubulin-Different-Phenotype (%): 76%
  Total Cell Count: 249
[10]
  Population Apoptotic (%): 69%
  Population Fragmented Nuclei (%): 16%
  Population Healthy Nuclei (%): 67%
  Population Hoechst High Intensity Objects (%): 25%
  Population Mitochondria Different-Phenotype (%): 96%
  Population Mitotic Cells (%): 30%
  Population Normal (%): 74%
  Population Pyknosed Nuclei (%): 16%
  Population Tubulin-Different-Phenotype (%): 70%
  Total Cell Count: 212
[11]
  Population Apoptotic (%): 86%
  Population Fragmented Nuclei (%): 15%
  Population Healthy Nuclei (%): 64%
  Population Hoechst High Intensity Objects (%): 40%
  Population Membrane Permeable-Phenotype (%): 1%
  Population Mitochondria Different-Phenotype (%): 92%
  Population Mitotic Cells (%): 13%
  Population Normal (%): 59%
  Population Pyknosed Nuclei (%): 20%
  Population Tubulin-Different-Phenotype (%): 54%
  Total Cell Count: 298
[12]
  Population Apoptotic (%): 87%
  Population Fragmented Nuclei (%): 13%
  Population Healthy Nuclei (%): 58%
  Population Hoechst High Intensity Objects (%): 34%
  Population Membrane Permeable-Phenotype (%): 0%
  Population Mitochondria Different-Phenotype (%): 100%
  Population Mitotic Cells (%): 12%
  Population Normal (%): 65%
  Population Pyknosed Nuclei (%): 28%
  Population Tubulin-Different-Phenotype (%): 73%
  Total Cell Count: 223
